# GRK2 inh: inhibitors of human GRK2 displacing RNA aptamer. AID 488847. bead flow cytometry, FAM-aptamer displacement from GRK2. P25098. inhibition of aptamer binding, % at 10 µM. 330,000 tested, 0.59% active;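 active = inhibition of aptamer binding above 40%, roughly 3 SD of noise, on plates passing a quality check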;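 also: median bead fluorescence of bound FAM aptamer so fluorescent compounds give negative values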
# Target sequence (P25098 whole entry, looked up): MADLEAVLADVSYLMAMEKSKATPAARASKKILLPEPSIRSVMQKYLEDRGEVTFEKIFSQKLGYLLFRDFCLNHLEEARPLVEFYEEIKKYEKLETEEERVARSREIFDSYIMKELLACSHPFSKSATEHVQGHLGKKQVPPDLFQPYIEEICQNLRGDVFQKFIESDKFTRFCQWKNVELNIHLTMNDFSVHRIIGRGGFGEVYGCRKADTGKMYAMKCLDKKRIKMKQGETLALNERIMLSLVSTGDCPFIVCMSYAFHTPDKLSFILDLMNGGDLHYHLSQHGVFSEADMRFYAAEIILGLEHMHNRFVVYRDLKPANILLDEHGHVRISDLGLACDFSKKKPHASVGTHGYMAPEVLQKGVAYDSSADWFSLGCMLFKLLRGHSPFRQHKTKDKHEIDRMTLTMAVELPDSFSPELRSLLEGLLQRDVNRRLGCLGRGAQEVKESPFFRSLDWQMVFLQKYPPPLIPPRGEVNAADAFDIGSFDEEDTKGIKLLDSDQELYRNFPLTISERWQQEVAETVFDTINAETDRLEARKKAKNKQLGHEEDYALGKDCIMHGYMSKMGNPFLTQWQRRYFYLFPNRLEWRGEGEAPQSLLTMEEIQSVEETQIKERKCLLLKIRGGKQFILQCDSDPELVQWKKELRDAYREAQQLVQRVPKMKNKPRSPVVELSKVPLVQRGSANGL
# CaV13 FRET inh: Primary screen for inhibitors of IQ motif and Ca2+-dependent inactivation inhibitor domain binding in CACNA1D, Förster resonance energy transfer in living cells, …; HEK cells, CFP/YFP FRET ICDI-IQ, plate reader, 10 min; percent FRET-ratio fall versus neutral wells; inhibition, % at 12.3 µM; 340,000 tested, 0.098% active;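 active = mean replicate inhibition of at least 30% and at least 1% of replicates passing that level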;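 also: 0% = median of the neutral control wells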
# procasp3 activ: activates human procaspase-3; P42574; recombinant procaspase-3 D3A, Ac-DEVD-pNA absorbance 405 nm; activation, % at 8.5 µM; 330,000 tested, 0.11% active; AID 463141;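 active = activation above the mean of all tested compounds plus 3 SD, cut at about 21% in these data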;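 also: 0% = DMSO alone and 100% = DMSO wells spiked with extra 5 µM PC-3 D3A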
#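 Assay system – Procaspase-3 D3A mutant, all three cleavage aspartates alanine · Controls – DMSO-only low control, 5 µM PC-3 D3A high control · Schedule – 1 h compound preincubation, 2 h substrate hydrolysis at 25 °C · Signal – 405 nm absorbance of p-nitroaniline, reads at 0 and 120 min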
# aDG glyco up: increases alpha dystroglycan glycosylation; activation, % at 10 µM; 360,000 tested, 0.22% active; Pro5-aDG cells, alpha-DG glycosylation AlphaScreen (IIH6); 0% Pro5, 100% B10-LARGE cell signal;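 active = activation of at least 8% versus controls, or a plate z-score of at least 8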;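 also: Pro5 are CHO cells carrying HIG-tagged alpha-DG that lacks glycosylation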
# procasp7 counter: activates human procaspase-7, counter-screen for procaspase-3 activators | 330,000 tested, 0.093% active | activation, % at 8.5 µM | P55210 | recombinant procaspase-7, Ac-DEVD-pNA absorbance 405 nm; D23A/D198A/D206A triple mutant, cannot self-cleave; scale: DMSO 0, 5 µM enzyme 100;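 active = percent activation above the screen-wide mean plus 3 SD, cut at about 25% in these data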
#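 signal = Epi-absorbance of released pNA at 405 nm, two timepoints | assay system = Uncleavable procaspase-7 mutant enzyme | reagent = Ac-DEVD-pNA substrate, 400 µM as added | times = 1 h enzyme–compound preincubation and 2 h substrate reaction, both 25 °C | benchmarks = low DMSO alone, high DMSO plus 5 µM PC-7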
# T cell modulator: T cell immune modulators affecting CD8 T cell-vesicle binding | 330,000 tested, 0.068% active | 2C CD8+ T cell-vesicle binding, flow cytometry; hits give low values | response (vesicle binding), % at 7 µM;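 active = response, share of CD8 T cells binding vesicles, and their 90th percentile fluorescence all below set limits, cut at about 80% in these data, passing the limit was not always enough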;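 also: values below 100% mean blocked vesicle binding to the CD8+ T cells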
#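 Material: 2C TCR transgenic mouse naive CD8+ T cells, MACS-purified. Also added: QL9-charged Drosophila Ld/ICAM-1/B7-1 vesicles. Timing: binding 1.5 h at 37 °C. Measured by: high-throughput flow cytometry with anti-B7-1 and anti-CD8 staining. Read-out: percent CD8+ FL2 mean versus row control. Controls: Unloaded micro-vesicles (low), QL9 vesicles with 0.7% DMSO (high).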
# Starred values were filed as active, the others as inactive; / = not tested or not shown; ! = a repeat was not active. Compounds with a hit are over-represented: about 1.1% of the library has one in this group of screens.
SMILES,GRK2 inh,CaV13 FRET inh,procasp3 activ,aDG glyco up,procasp7 counter,T cell modulator
C=C1CCN([C@H](C(=O)O)C(C)C)S(=O)(=O)c2ccccc21,2,-11,-5,0,4,784
Cc1cccc(-c2n[nH]c(=S)n2/N=C/c2ccc(C)o2)c1,47*,-2,-6,0,-20,143
Cc1cccc(C(=O)NCC(=O)OCC(=O)NCCNC(=O)COC(=O)CNC(=O)c2cccc(C)c2)c1,1,/,14,0,6,825
CC(Oc1ccccc1Cl)C(=O)N1CCCN(C)CC1 (stereo not drawn),1,-5,-12,0,-2,156
COc1ccc(CCNC(=O)CC(C)(C)CC2=NS(=O)(=O)c3ccccc3N2)cc1OC,0,-7,3,0,-5,266
O=C(COC(=O)c1cc(S(=O)(=O)N2CCCCC2)ccc1N1CCOCC1)c1ccccc1Cl,/,64*,/,0,/,/
O=C(NCCc1cccc(Cl)c1)C1CCC(=O)N(Cc2ccc(Cl)cc2)C1 (stereo not drawn),0,-5,2,0,-8,284
Cn1c2ccccc2c(=O)c2ccc(F)cc21,3,186*,-5,0,-3,632
COc1ccc(CN2C(=O)C(C)Nc3ncnc(N4CCN(c5ccccc5)CC4)c32)cc1 (stereo not drawn),0,63*!,3,0,-5,498
CCCCOc1ncnc2c1[nH]c1ccc(F)cc12,1,/,-8,6.5*,-3,229
Cc1c(Nc2c3ccccc3nc3ccccc23)c(=O)n(-c2ccccc2)n1C,4,165*,-7,0,-8,154
CCn1c(=O)c(C(=O)Nc2nc3ccccc3[nH]2)c(O)c2ccccc21,81*,-4,3,0,10,249
O=C1OCCN1C(=O)[C@H]1[C@H](c2ccc(F)cc2)C(c2ccc(F)cc2)=NN1c1ccc(Br)cc1,1,/,20,0,10,568
Nc1ccc(C#Cc2ccc3c(=O)c4ccccc4oc3c2)cc1,4,106*,-37,0,-13,970
CCN(CC)S(=O)(=O)c1ccc2c(c1)c(=O)c(C(=O)N1CCN(c3ccccn3)CC1)cn2C,4,-2,4,0,2,329
CCCCCCCCN1C(=O)[C@@H](CC(=O)NCc2cccc3ccccc23)C[C@@]2(C(=O)OC)C1=C[C@H](C(C)(C)C)O[C@@H]2C,/,-9,/,/,/,/
CC1(C(=O)NCc2ccccc2Br)CCN1Cc1csc2ccccc12 (stereo not drawn),/,-12,/,0,/,/
Cc1ccc(-c2cc(C(=O)NCc3cccs3)no2)cc1,1,/,-5,0,-13,516
O=C(CN1C(=O)/C(=C/c2ccco2)SC1=S)NC1CCS(=O)(=O)C1 (stereo not drawn),45*,-8,-18,2,-13,202
CN(C)C(=O)CSc1nc2ccc(C(=O)c3ccccc3)cc2[nH]1,2,62*,2,0,-10,174
COc1ccc(-c2noc(CCC(=O)NCCCN3CCC(Cc4ccccc4)CC3)n2)cc1,0,-5,-3,5.5*,16,189
Cc1ccc(-n2cc(CNCCc3ncc(C)[nH]3)c(-c3ccc(F)cc3)n2)cc1,0,-5,4,11*,6,302
Cc1cc(C)n(CCC(=O)N2c3ccccc3CC2C)n1 (stereo not drawn),2,-5,3,0,-15,828
COc1cccc(CN2CCN(S(=O)(=O)c3ccc(Cl)s3)CC2)c1,4,-6,-2,0,-2,0.0*
CCN(CCCNC(=O)c1nn(C)c2c1CS(=O)(=O)c1ccccc1-2)Cc1ccccc1,0,-8,4,0,-5,217
SMILES,GRK2 inh,CaV13 FRET inh,procasp3 activ,aDG glyco up,procasp7 counter,T cell modulator
O=C(NCc1ccccc1)[C@H]1CCCN1,/,-6,/,/,/,/
COc1ccc(NC(=O)c2cccnn2)cc1,13,-2,-9,0,5,389
NC(=O)c1cnccn1,0,-5,0,0,2,496
O=C(Cc1nnc(NC(=O)c2ccccc2)s1)N/N=C/c1cccc(O)c1,0,-4,-1,0,-8,239
O=C(NCC1CCCO1)c1ccc(S(=O)(=O)N2CCC(c3nc4ccc(Cl)cc4[nH]3)CC2)cc1 (stereo not drawn),0,-10,4,0,4,476
CC(=O)Oc1ccc2cc(-c3nc4ccccc4n3C)c(=O)oc2c1,12,33*,-10,0,-24,844
CN1CCN(c2ccc(NC(=O)c3ccc(-c4ccc(Cl)cc4)o3)cc2)CC1,0,-5,-8,5.5*,1,275
COCCn1c(=NC(=O)c2sc3ccccc3c2Cl)sc2cc(S(N)(=O)=O)ccc21,2,-16,0,0,-1,496
c1ccc(CSC2=NNC(c3ccccn3)S2)cc1 (stereo not drawn),0,-4,-19,0,-16,68*
Cc1c2cccn2cc[n+]1C,2,-3,-6,0,-7,78*
CC[C@@H](C)[C@H](N)C(=O)NC[C@H]1O[C@@H](n2cnc3c(N)ncnc32)[C@H](O)[C@@H]1O,5,-5,-4,0,4,/
CCc1ccccc1NC(=O)CCS(=O)(=O)c1ccc(C)cc1,0,-3,9,0,4,173
COc1ccc(NC(=S)Nc2ccc3nsnc3c2)cc1,3,-5,-8,7.8*,-20,142
Nc1c(S(=O)(=O)c2ccccc2)c2nc3ccccc3nc2n1Cc1ccco1,5,-7,8,19*,3,403
Cc1cc2c(cc1S(=O)(=O)NCCc1ccccc1)NC(=O)CO2,1,-3,3,0,6,20*
O=C(NCc1ccc(Cl)cc1)c1ccc(CNc2c(N3CCCC3)c(=O)c2=O)cc1,0,-6,2,0,4,0.0*
CCSc1ccc2nnc(-c3cccs3)n2n1,0,-2,-3,0,5,264
C=CCN=C1NC(c2cccc(Cl)c2)C(C(=O)OC)=C(C)N1Cc1cccc(C(F)(F)F)c1 (stereo not drawn),/,-4,/,/,/,/
CN(c1ccc(C(=O)Nc2ccccn2)cc1)S(=O)(=O)c1ccccc1,2,-2,8,-1,11,57*
Nc1c(C(=O)c2ccccc2)sc2c1c(=O)[nH]c(=O)n2-c1ccccc1,4,-8,-3,0,0,206
Cc1cc2cc(CNC(=O)c3cccs3)ccc2n1C,40,-6,4,0,20,204
